Hits are enriched below; roughly 4.8% of the tested compounds scored in any of these assays.
697 NFkB inh = inhibitors of PMA/ionomycin-induced NF-kB reporter, 697 cells, primary screen, B-cell NF-kB inhibitor project, cell-based, luminescence, uHTS; 697 B-cell NF-kB luciferase reporter, 16 h; inhibition, % at 4 µM; 330,000 compounds, 0.33% hits; AID 435022, 2010; in the data active = inhibition above about 35%
HSF-1 act = HSF-1 activators, primary screen, NIH3T3-HGL cells, MG132 stress, luminescence, single point; activation, % at 9 µM; 300,000 compounds, 1.7% hits; NIH3T3-HGL HSF-1 luciferase reporter, 8 h; 100% = twice DMSO control signal; AID 504408, 2011;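 active = mean replicate activation of at least 50% with a set share of replicates each reaching 50%; inconclusive = only one of those two conditions met; inactive = mean below 50% and too few replicates reaching it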
Jurkat NFkB inh = inhibitors of induced NF-kB luciferase reporter, primary screen, TCR NF-kB activation inhibitor project, cell-based, luminescence, uHTS | Jurkat, PMA/ionomycin-induced NF-kB luciferase reporter | 330,000 compounds, 0.53% hits | inhibition, % at 4 µM; in the data active = inhibition above about 50%
HSF1 inhib = HSF1 inhibitors in luciferase reporter cells, primary screen, cell-based, NIH3T3, luminescence; activity change, negative = inhibition, % at 7.5 µM (by protocol); 300,000 compounds, 0.77% hits; NIH3T3-HGL HSE-luciferase, MG132-induced, luminescence 8 h; stronger effect = lower value;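 active = more than half of replicate wells show activity change below -50%, luminescence cut by over half; inconclusive = some wells, but at most half, below -50%; inactive = no replicate well below -50%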;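 note: luciferase reports HSF-1 transcriptional activity via heat shock element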
GPR7 antagonist = GPR7 receptor antagonists, primary screen, cell-based, fluorescence, single concentration; Neuropeptides B/W receptor type 1 (Homo sapiens), P48145; GPR7-expressing cells, fluorescence antagonist assay; inhibition, % at 4.4 µM; 290,000 compounds, 1.1% hits; AID 1861, 2009; in the data active = inhibition above about 16%, passing the limit was not always enough;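 note: cells stimulated with the agonist NPW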
Target sequence (P48145 whole entry, looked up): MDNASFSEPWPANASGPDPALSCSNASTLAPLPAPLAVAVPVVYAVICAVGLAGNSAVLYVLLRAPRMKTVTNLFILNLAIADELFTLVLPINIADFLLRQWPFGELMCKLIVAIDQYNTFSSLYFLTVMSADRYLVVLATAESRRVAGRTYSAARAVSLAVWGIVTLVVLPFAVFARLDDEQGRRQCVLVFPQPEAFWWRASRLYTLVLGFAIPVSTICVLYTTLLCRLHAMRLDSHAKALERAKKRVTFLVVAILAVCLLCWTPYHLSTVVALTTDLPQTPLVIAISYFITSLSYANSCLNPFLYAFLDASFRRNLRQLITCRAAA
T cruzi repl = inhibitors of intracellular T. cruzi growth, primary screen, luminescence, NIH3T3 host cells; T. cruzi beta-gal in NIH3T3, 90 h; inhibition, % (no concentration beside the values); 300,000 compounds, 1.4% hits; AID 1885, 2009;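 active = mean inhibition across valid replicates above about 55%, limit read from the data; inconclusive = mean below that limit but half or more replicates reach it; inactive = mean below it, under half of replicates reach it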;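 note: signal also drops with host cell toxicity which is not excluded here; higher percent means less beta-gal luminescence so fewer parasites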
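assay system = mouse NIH/3T3 fibroblasts infected with β-gal-expressing T. cruzi Tulahuen C4 | input = 5,000 NIH/3T3 host cells per well | buffer or medium = DMEM plus 2% FBS | timing = 3 h host attachment, then at least 90 h co-culture | measured by = GalScreen luminescence, 60 min | evaluation = luminescence reflecting intracellular parasite burden, expressed as percent inhibition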
Jurkat NFkB conf = PMA/ionomycin-induced NF-kB reporter inhibitors, Jurkat retest, confirmation, T-cell NF-kB inhibitor project, cell-based, luminescence, single concentration. shares compounds with Jurkat NFkB inh. Jurkat NF-kB luciferase, 16 h. inhibition, % at 4 µM. 2,700 compounds, 27% hits;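 active = inhibition reaching about 45% at 4 µM in either replicate, limit read from the data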
Of the large screens only hits and unclear results are named; the others gave an inactive call (follow-up assays come after a bar, where shown).

COc1cccc(N2CCN(C(=O)c3ccc(CS(=O)c4ccccc4C)o3)CC2)c1 (stereo not given)	Jurkat NFkB inh 56 | Jurkat NFkB conf 36
CCCNC(=O)c1nnsc1S(=O)c1ccc(Cl)cc1 (stereo not given)	Jurkat NFkB inh 58.7, HSF1 inhib -95.8, T cruzi repl 66.9 | Jurkat NFkB conf inactive
COc1ccc(C(C(=O)OC(C)CN(C)C)c2ccccc2)cc1 (stereo not given)	none
O=C(NCCN1CCOCC1)c1cccs1	none
COc1ccc2nc(NC(=O)c3ccc4ncsc4c3)sc2c1	none | Jurkat NFkB conf inactive
COc1ccc(C(=O)/C(C#N)=N/Nc2ccccc2[N+](=O)[O-])cc1	none
Cn1c(SCC(=O)NC2CCS(=O)(=O)C2)nc2ccccc21 (stereo not given)	none (no result: HSF-1 act, HSF1 inhib, GPR7 antagonist, T cruzi repl)
CCn1c2ccccc2c2cc(NC(=O)CNCc3ccccc3OC)ccc21	Jurkat NFkB inh 53 | Jurkat NFkB conf inactive
O=C(Nc1ccc(Oc2cccnc2)nc1)c1ccc(C(F)(F)F)cc1	Jurkat NFkB inh 50.1, GPR7 antagonist 20.0 | Jurkat NFkB conf 56.5
Cc1cc(C(=O)COc2cccnc2[N+](=O)[O-])c(C)n1-c1ccccc1	Jurkat NFkB inh 65 | Jurkat NFkB conf inactive
O=C(Sc1cccc2cccnc12)c1ccccc1Br	HSF-1 act 207.4, Jurkat NFkB inh 100.7 | Jurkat NFkB conf 69.4
COc1ccccc1P(=O)(Cc1ccccc1[N+](=O)[O-])c1ccccc1 (stereo not given)	none
C/C(=N\NC(=O)C(C)Oc1ccc([N+](=O)[O-])cc1)c1ccccn1 (stereo not given)	Jurkat NFkB inh 61, T cruzi repl inconclusive | Jurkat NFkB conf inactive
CCSC1(SCC)N=C(N)C2(C#N)C(c3ccccc3)NC3=C(CCC3)C12C#N (stereo not given)	none
CCN1C(=O)c2cccc3c(S(=O)(=O)Nc4nc(C)cs4)ccc1c23	none
COc1ccc(/C=N/NC(=O)c2cccnc2)cc1Cn1nc([N+](=O)[O-])c(Br)c1C	Jurkat NFkB inh 51.8 | Jurkat NFkB conf inactive
COc1cccc(-c2cc(=O)c3cc(NC(=O)c4ccc(N(C)C)cc4)ccc3[nH]2)c1	Jurkat NFkB inh 87.3 | Jurkat NFkB conf 57.1
COc1ccccc1CCNC(=O)C1CCC(=O)N(Cc2ccccc2OC)C1 (stereo not given)	none
Cc1ccc(-n2nc3c(=O)n(CC(=O)NC(C)CCc4ccccc4)nc(C)c3c2C)cc1 (stereo not given)	Jurkat NFkB inh 52.7 | Jurkat NFkB conf 62.9
COc1ccc(NS(=O)(=O)c2cc(-c3cnc(C4CC4)o3)ccc2C)cc1	Jurkat NFkB inh 59.1 | Jurkat NFkB conf 48.9
CC1(C)CC(N2CCN(c3ccccc3)CC2)=CC(=[N+]2CCCC2)C1	Jurkat NFkB inh 57.5, T cruzi repl 67.6 | Jurkat NFkB conf inactive
COc1ccc(-c2nnc(-c3ccc(N(C)C)cc3)o2)cc1	none
O=C1CCN(S(=O)(=O)c2ccc(Br)cc2)CCN1	none
COc1ccc(C=C2c3ccccc3C(=O)c3ccccc32)c(OC)c1	Jurkat NFkB inh 65.7 | Jurkat NFkB conf 61.1
NC(=O)NC(CC(=O)NCCc1ccc(S(N)(=O)=O)cc1)c1ccccc1Cl (stereo not given)	none
O=C(c1ccc(Cl)cc1)N(Cc1ccccc1F)N1C(=O)CCCC1=O	none
CCCCC(=O)NC(c1ccc(Cl)cc1Cl)c1ccc2cccnc2c1O (stereo not given)	Jurkat NFkB inh 51.0, T cruzi repl 64.0 | Jurkat NFkB conf 75.1
COc1ccccc1NC(=O)COC(=O)Cn1cnc2c1c(=O)n(C)c(=O)n2C	Jurkat NFkB inh 59.6 (no result: HSF-1 act, HSF1 inhib, GPR7 antagonist, T cruzi repl) | Jurkat NFkB conf inactive
Cc1ccc(C)c(NS(=O)(=O)c2ccc(-c3cnc(C4CC4)o3)cc2)c1	Jurkat NFkB inh 61.2 | Jurkat NFkB conf 60.0
COc1ccc(C(=O)c2cc([N+](=O)[O-])ccc2N2CCCC2)cc1	none
CN(c1ccccc1)S(=O)(=O)c1ccc(NC(=O)c2ccccc2)cc1	none

From PubChem
